This is a sample that favours compounds with a hit; in the whole collection about 4.1% have one here.
hERG rescue: shields human hERG channel from block by proarrhythmic agents; activation (rescue from dofetilide block), less the hit threshold, % at 10 µM; CHO-hERG, FluxOR thallium flux, dofetilide IC70 present; AID 1511; Q12809; actives 0.51% (n = 310,000);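 active = activation above the mean of controls blocked by dofetilide plus 5 SD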;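 also: thallium influx through hERG after potassium depolarization seen as dye fluorescence rise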
KCNK9 inh: human KCNK9 channel inhibition; HEK293 KCNK9, FluxOR thallium flux fluorescence; stronger effect = lower value; actives 1.2% (n = 310,000); B-score at 10 µM; Q9NPC2; AID 488922;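 active = ratio B-score over 3 SD below the library mean, with starting fluorescence within 5 SD of its mean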;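 also: negative B-score means less thallium flux so channel inhibition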
KCNK3 block: human KCNK3 channel inhibition, primary screen. actives 0.84% (n = 340,000). B-score at 10 µM. CHO-KCNK3 thallium flux, FluxOR fluorescence; stronger effect = lower value. AID 602410. O14649;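 active = B-score under library mean minus 4 SD, starting fluorescence ratio at most library mean plus 5 SD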;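 also: more negative B-score means stronger inhibition of thallium flux through KCNK3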
KCC2 mod: KCC2 (human) Cl- transport modulation; Q9H2X9; KCC2 cells, thallium flux FluoZin-2 fluorescence; B-score of Tl+ flux slope (higher = more flux/activation; lower = inhibition) at 10 µM; actives 2.2% (n = 190,000); AID 1456;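 active = thallium flux slope and its plate-corrected score both differing from the plate sample mean at a set confidence after two filtering rounds, in either direction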;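 also: slope of fluorescence scaled to starting intensity during 10 to 20 s after thallium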
KCNQ1 pot: potentiates or activates the human KCNQ1 potassium channel | P51787 | CHO-K1 KCNQ1, thallium flux FluxOR fluorescence; stronger effect = higher value | actives 0.35% (n = 310,000) | AID 2648 | B-score at 10 µM;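 active = fluorescence ratio B-score, a plate-corrected score, at least three library SD, with initial intensity B-score within 5 SD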
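Medium – assay buffer, equal DMSO in all wells · Material – CHO-K1 cell line with stable KCNQ1 potassium channel expression · Signal – kinetic FluxOR thallium fluorescence, 10-s 1-Hz baseline, 110-s post-stimulus read · Compound – single concentration per compound, DMSO matched to controls · Schedule – 37 °C overnight plating, 90-min dark dye load, 20-min compound pretreatment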
KCNQ1 block: human KCNQ1 channel inhibition; AID 2642; actives 1.3% (n = 310,000); CHO-K1 KCNQ1, FluxOR thallium flux fluorescence; stronger effect = higher value; B-score at 10 µM;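 active = compounds whose thallium flux B-score, printed positive for inhibition, exceeds three library SD while starting fluorescence stays within three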;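 also: channel opened by potassium depolarization with thallium stimulus after 20 min compound exposure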
KCC2 sec1: confirmation of human KCC2 transport modulators; actives 15% (n = 3,700); normalised thallium flux (F/F0 slope) at 10 µM; shares compounds with KCC2 mod; HEK293-KCC2, thallium flux, FluoZin2 fluorescence; stronger effect = higher value;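 active = thallium flux slope above the same plate's solvent-only control mean plus 3 SD; inconclusive = the two replicate wells disagree; inactive = no significant difference from solvent-only control wells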
KCC2 bumet counter: thallium flux persisting under bumetanide in KCC2 cells, counter-screen secondary assay | shares compounds with KCC2 mod | HEK293-KCC2 + bumetanide/ouabain, thallium flux FluoZin2; stronger effect = higher value | normalized thallium flux at 10 µM | actives 49% (n = 3,700) | AID 1714;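 active = thallium entry rate above the same plate's blocked-transporter control wells by more than 3 SD; inconclusive = the two repeat wells disagree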;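 also: raw slope of fluorescence over initial fluorescence between 10 and 20 s after thallium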
KCC2 secondary2: KCC2 (human) modulation, second secondary assay. shares compounds with KCC2 mod. AID 1715. normalized thallium flux at 10 µM. HEK293-KCC2, thallium flux FluoZin2 fluorescence; actives lie on both sides; F/F0 rise rate, 10–20 s post-thallium. actives 23% (n = 3,700);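 active = thallium flux slope more than 3 SD above or below the plate's solvent-only control mean, mostly below; inconclusive = the two repeat wells disagreed; inactive = no significant shift from solvent-only controls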;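 also: raw slope with 0.1% DMSO as baseline and bumetanide as block control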
HEK293 Tl flux: acts in parental HEK cells, KCC2 counter-screen. shares compounds with KCC2 mod. HEK293 parental cells, thallium flux FluoZin2, ouabain; baseline-ratio fluorescence slope, 10–20 s after thallium. thallium flux rate (normalised fluorescence) at 10 µM. actives 46% (n = 3,700);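 active = thallium flux rate significantly above the same plate's solvent-only control wells, beyond their mean plus 3 SD; inconclusive = the two replicate wells gave conflicting results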
KCC2 ouabain: confirmation of human KCC2 modulators with ouabain; shares compounds with KCC2 mod; HEK293-KCC2, thallium flux FluoZin2 fluorescence; bidirectional: low = inhibitor, high = activator; raw Tl+ flux slope (below DMSO = inhibition, above = activation) at 10 µM; actives 48% (n = 3,700);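 active = thallium flux slope beyond 3 SD from same-plate DMSO control mean in most replicates, usually higher, sometimes lower; inconclusive = repeat tests gave conflicting results; inactive = no significant difference from controls in most replicates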;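 also: slope of initial-normalized fluorescence between seconds 10 and 20 after thallium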
HEK counter2: parental HEK flux effect, counter-screen 2 | shares compounds with KCC2 mod | HEK293 parental, thallium flux FluoZin-2 fluorescence slope | thallium flux slope at 10 µM | actives 33% (n = 3,700);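 active = thallium flux slope above the same plate's solvent-control mean plus 3 SD in both duplicate wells; inconclusive = duplicate wells that disagreed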;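 also: run without ouabain in cells lacking the KCC2 cotransporter; slope of fluorescence scaled to its starting value between 10 and 20 s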
Active calls of the source: *; i = inactive; u = inconclusive; x = not tested or not shown.

SMILES | hERG rescue | KCNK9 inh | KCNK3 block | KCC2 mod | KCNQ1 pot | KCNQ1 block | KCC2 sec1 | KCC2 bumet counter | KCC2 secondary2 | HEK293 Tl flux | KCC2 ouabain | HEK counter2
O=C(NNC(=S)Nc1ccc(F)cc1F)c1ccco1 | -11 | i | i | x | i | i | x | x | x | x | x | x
N#CCSc1nnc(COc2cccc3ccccc23)n1-c1cccc(Cl)c1 | 40* | i | i | 7.6* | i | i | 0.0072 | u | 0.03 | 0.0081 | 0.02 | 0.011
O=[N+]([O-])c1ccc(C=NN2CCCCCC2)cc1 | x | x | i | x | x | x | x | x | x | x | x | x
COc1ccc(-c2nnc(-c3ccc(OCC(C)C)cc3)o2)cc1 | -12 | i | i | -5.5* | i | i | 0.016 | 0.0051 | 0.029 | 0.0077 | 0.017 | 0.01
COc1cccc(/C=C(/C(=O)OCC(N)=O)c2ccccc2)c1 | -8 | i | i | -0.02 | i | i | x | x | x | x | x | x
Oc1c(C=Nc2ccccc2)sc2ccccc12 | -4 | i | i | 2.8* | i | i | 0.0069 | 0.0065 | 0.029 | 0.0069 | u | 0.01
Cc1cccc(C)c1NC(=O)CN1C(=O)S/C(=C\c2cccn2-c2cccc(C(=O)O)c2)C1=O | -10 | i | i | x | i | i | x | x | x | x | x | x
O=C(COC(=O)c1ccc2c(c1)OCO2)Nc1ccccc1Cl | x | x | i | x | x | x | x | x | x | x | x | x
OCCCNc1nc(-c2ccccc2)nc2c1oc1ccccc12 | -4 | i | i | -0.68 | i | i | x | x | x | x | x | x
CC(=O)c1ccc(OCc2cc(C(=O)N(C)CCOc3ccc(C)cc3)no2)cc1 | -9 | i | i | x | i | i | x | x | x | x | x | x
CN(C)CCCN1C(=O)c2cccc3c(Br)ccc(c23)C1=O | -24 | i | i | -0.49 | i | i | x | x | x | x | x | x
Cc1ccc([N+](=O)[O-])c(OCCN2CCCCCC2)c1 | -10 | i | i | 0.74 | i | i | x | x | x | x | x | x
Cc1nn(CC(=O)c2ccc3c(c2)OCCO3)c(=O)c(C#N)c1C | x | x | i | x | x | x | x | x | x | x | x | x
Cc1ccccc1NC(=O)CN1C(=O)S/C(=C\c2cccn2-c2cccc(C(=O)O)c2)C1=O | 0 | i | i | x | i | i | x | x | x | x | x | x
COc1ccc(OC)c(/C(O)=C/C(=O)C(=O)Nc2cc(C)cc(C)c2)c1 | -12 | i | i | 1.2 | i | i | x | x | x | x | x | x
Nn1c(SCC(=O)Nc2ccccc2F)nnc1-c1cccs1 | -8 | i | i | x | i | i | x | x | x | x | x | x
COc1cccc(CN(C)C(=O)c2cc(COc3ccc(-n4cncn4)cc3)on2)c1 | -14 | i | i | x | i | i | x | x | x | x | x | x
CCc1cc2cccc(C)c2nc1SCC(=O)N1CCN(C(=O)c2ccco2)CC1 | -21 | i | i | -3.2* | i | i | 0.016 | 0.0043 | 0.021* | 0.0047* | 0.013* | 0.0072*
O=C(O)c1ccccc1C(=O)c1ccc2oc(=O)[nH]c2c1 | x | x | i | x | x | x | x | x | x | x | x | x
O=C1N(Cc2ccc(F)cc2)CCN1c1ccc(F)cc1 | -14 | i | i | -3.3* | 19* | i | 0.0067 | u | 0.03 | 0.011* | u | 0.012
CCc1cc2ccc(OC)cc2nc1SCC(=O)NNC(=O)c1ccco1 | -2 | i | i | 17* | i | i | 0.0081 | 0.018* | 0.034 | 0.028* | 0.025* | 0.014*
COc1ccc(-n2c(Cc3cccn3C)nnc2SCC(=O)Nc2ccc(F)cc2)cc1 | -10 | i | i | -3.1* | i | i | 0.0089 | 0.005 | 0.036 | 0.0072 | 0.019 | 0.011
Brc1ccc(-c2nc3ccccc3s2)s1 | 0 | i | i | 0.86 | i | i | x | x | x | x | x | x
O=C(CSc1nnnn1Cc1ccccc1)Nc1ccc2c(c1)OCCO2 | 2 | i | i | -5.1* | i | i | 0.0064 | 0.005 | u | 0.0072 | u | 0.011
CCCn1c(N)c(C(=O)CSc2nnc(Cc3ccccc3)o2)c(=O)n(C)c1=O | -5 | i | i | -8.8* | i | i | 0.0068 | 0.0049 | 0.02* | 0.0086 | 0.015* | 0.012
SMILES | hERG rescue | KCNK9 inh | KCNK3 block | KCC2 mod | KCNQ1 pot | KCNQ1 block | KCC2 sec1 | KCC2 bumet counter | KCC2 secondary2 | HEK293 Tl flux | KCC2 ouabain | HEK counter2
CC1=NN(c2ccccc2)C(=O)C1C(=O)c1cc([N+](=O)[O-])cc([N+](=O)[O-])c1 (configuration not stated) | -12 | i | i | -0.39 | i | i | x | x | x | x | x | x
COc1ccc(N2CCN(S(=O)(=O)c3ccc(-c4cc(C)no4)s3)CC2)cc1 | -7 | i | i | x | i | i | x | x | x | x | x | x
COc1ccc2nc(N=Nc3c(O)ccc4ccccc34)sc2c1 | 17* | i | x | 14* | 15* | i | 0.013* | 0.05* | 0.036 | 0.025* | 0.034* | 0.016*
CC(C)CCn1c(=S)[nH]c2ncccc2c1=O | 9.9* | i | i | 51* | 10* | i | 0.012* | 0.08* | 0.075* | 0.067* | 0.073* | 0.059*
CC(C)Cc1nc(N2CCC(C(N)=O)CC2)c2nnn(Cc3ccccc3)c2n1 | -12 | i | i | 0.35 | i | i | x | x | x | x | x | x
O=C1C2C3C=CC(CC3)C2C(=O)N1/N=C/c1c(O)ccc2ccccc12 (configuration not stated) | -8 | i | i | 3.3* | i | i | 0.009 | 0.006 | 0.031 | 0.0077 | 0.022 | 0.01
O=C(O)Cc1sc(Nc2ccccc2)nc1-c1ccc(Cl)cc1 | -4 | i | i | -6.7* | i | i | 0.0083 | 0.01* | 0.033 | 0.0075 | u | 0.011

Screens from PubChem.
